The source of these data is publication PMC10996840 (RSC Advances, 2024).

The structures appear in SMILES notation. Where “and” joins values, the source holds several entries; their conditions need not be identical. Equal values may be shown once. Read-outs that look alike come from different tables or passages of the source.

Assay [1] deals with MCF-7 cells. The experiment in a line: Annexin V/PI staining flow cytometry. Particulars: MCF-7 cells treated at IC50 = 0.57 μM, 48 h. Type of assay: cell-based, human. In a few lines:
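MCF-7 cells seeded at 3–5 × 10^5 per well, incubated overnight, then exposed to test compound for 48 h. Supernatant and cells collected and rinsed in ice-cold PBS. Resuspended in annexin binding buffer (CaCl2, NaCl, Hepes/NaOH, pH 7.4) with annexin V-FITC (1:100) and PI (10 μg mL−1), kept 30 min in the dark, then analysed on a FACSCalibur flow cytometer.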

The test system of assay [2] is MCF-7 cells. The experiment in a line: DNA content flow cytometry cell cycle analysis. Type of assay: cell-based, human. Conditions: MCF-7 cells treated at IC50 = 0.57 μM, 48 h.
Assay [3] concerns the target T1, PIM-1 kinase (Homo sapiens, UniProt P11309). The experiment in a line: PIM-1 kinase inhibitory assay. Conditions: for % of PIM-1 inhibition: concentration not given. Type of assay: biochemical.
Another assay concerns MCF-10A cells. Briefly: MTT cytotoxicity assay against normal MCF-10A cells. In kind it is cell-based. Conditions: for IC50: Homo sapiens, MCF-10A, read-out: IC50 ± SD MCF-10A; for IC50 ± SD MCF-10A: MTT assay, normal MCF-10A cells, mean ± SD, n = 3. In a few lines: (§1)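 Cells kept in RPMI-1640 with L-glutamine at 37 °C under 5% CO2. Plated at 5 × 10^4 cells per well in triplicate. Next day they received test compound at 0.01, 0.1, 1, 10 and 100 μM. Viability read by MTT. IC50 came from a nonlinear dose–response fit of % viability against concentration.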

Another assay has as its system HepG2 cells. Briefly: MTT cytotoxicity assay against HepG2 cells. In kind it is cell-based, human. In a few lines: as §1
The test system of assay [4] is P53, Bax, caspases-3,8,9, Bcl-2 and PIM-1 gene expression in MCF-7 cells. The experiment in a line: RT-PCR of apoptosis-related genes. Type of assay: cell-based, human. Particulars: MCF-7, IC50 = 0.57 μM, 48 h, normalized to β-actin, control = 1. The method in brief:
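MCF-7 cells treated with test compound for 48 h, then taken for RT-PCR of apoptosis-related genes. Ct values were normalised to β-actin to give relative expression as fold change versus untreated control (set to 1). Values average three independent runs.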

Assay [5] has as its target T1, PIM-1 kinase. Conditions: read-out: IC50 ± SD PIM-1 kinase inhibition; previously reported value ref 32; cited from earlier work.
The mark [6] stands for this setting: read-out: IC50 ± SD HepG2, MTT assay, liver cancer HepG2 cells, mean ± SD, n = 3.

T1 sequence (P11309 whole entry): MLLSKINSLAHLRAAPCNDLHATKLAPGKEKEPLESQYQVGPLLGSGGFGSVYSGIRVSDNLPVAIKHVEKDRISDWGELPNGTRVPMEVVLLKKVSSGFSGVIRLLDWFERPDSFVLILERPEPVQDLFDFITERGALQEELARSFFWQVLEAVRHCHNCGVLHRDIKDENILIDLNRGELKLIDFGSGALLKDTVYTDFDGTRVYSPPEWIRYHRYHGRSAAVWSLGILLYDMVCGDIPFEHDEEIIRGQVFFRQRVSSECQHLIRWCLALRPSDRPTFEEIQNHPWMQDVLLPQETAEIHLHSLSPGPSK

Regarding `N#Cc1c(-c2ccc(Cl)cc2)c2c(=O)[nH]c(-c3ccc(Cl)cc3Cl)nc2n(C2CCCCC2)c1=O` [Compound 4, 5-(4-Chlorophenyl)-8-cyclohexyl-2-(2,4-dichlorophenyl)-4,7-dioxo-3,4,7,8-tetrahydropyrido[2,3-d]pyrimidine-6-carbonitrile], in the assay on MCF-7 cells [1], the “early apoptosis (Q4)” value came out at 22.11%; the “increase of cell apoptosis versus untreated control” value was 58.29 fold and 58.3 fold; the “late apoptosis (Q2)” value is listed as 14.03%. In the assay on MCF-7 cells [1] (untreated control 0.62%), this molecule showed a total apoptosis of 36.14%. The “cell population at G2/M phase” value in the assay on MCF-7 cells [2] (control 18.86%) is listed as 4.47%. In addition, in the assay on MCF-7 cells [2] (control 48.37%), the “cell population at G1 phase” value turned out to be 56.36%. On PIM-1 kinase [3], the IC50 was 0.0114 ± 0.00013 µM and the “% of PIM-1 inhibition” value was 97.8 ± 1.8%. In addition, in the assay with MCF-10A cells, the IC50 is 47.6 ± 3.1 µM and the “IC50 ± SD MCF-10A” value is “non-toxic”. In the assay with HepG2 cells (setting [6]), the IC50 was 1.13 ± 0.19 µM. In addition, in assay [4], the “Bax gene expression fold change” value was 6.7 fold, the “Bcl-2 gene expression fold change” value was 0.11 fold, the “P53 gene expression fold change” value was determined as 7.9 fold and the “PIM-1 gene expression fold change” value was determined as 0.31 fold. Besides, in assay [4], the “caspase-3 gene expression fold change” value is given as 11.2 fold, the “caspase-8 gene expression fold change” value came to 1.23 fold and the “caspase-9 gene expression fold change” value was determined as 8.9 fold.
As to `N#Cc1c(-c2ccc(Cl)cc2)c2c(=O)[nH]c(CCl)nc2n(C2CCCCC2)c1=O` [Compound 6, 2-(Chloromethyl)-5-(4-chlorophenyl)-8-cyclohexyl-4,7-dioxo-3,4,7,8-tetrahydropyrido[2,3-d]pyrimidine-6-carbonitrile], on PIM-1 kinase [3], the 50% inhibitory concentration (IC50) turned out to be 0.0346 ± 0.00018 µM and the “% of PIM-1 inhibition” value is listed as 89.6 ± 2.1%. For the same molecule, in the assay with MCF-10A cells, the half-inhibitory concentration (IC50) came out at 43.5 ± 2.9 µM and the “IC50 ± SD MCF-10A” value is “non-toxic”.
With `N#Cc1c(-c2ccc(Cl)cc2)c2c(=O)[nH]cnc2n(C2CCCCC2)c1=O` [Compound 9, 5-(4-Chlorophenyl)-8-cyclohexyl-4,7-dioxo-3,4,7,8-tetrahydropyrido[2,3-d]pyrimidine-6-carbonitrile], the IC50 in the assay with HepG2 cells (setting [6]) was found to be 4.6 ± 0.34 µM.
`N#Cc1c(-c2ccc(Cl)cc2)c2c(=O)[nH]c(=S)[nH]c2n(C2CCCCC2)c1=O` [Compound 10, 5-(4-Chlorophenyl)-8-cyclohexyl-4,7-dioxo-2-thioxo-1,2,3,4,7,8-hexahydropyrido[2,3-d]pyrimidine-6-carbonitrile]: on PIM-1 kinase [3], the IC50 worked out at 0.0172 ± 0.0002 µM and the “% of PIM-1 inhibition” value worked out at 94.6 ± 2.1%. For the same molecule, in the assay with MCF-10A cells, the half-inhibitory concentration (IC50) was no less than 50 µM and the “IC50 ± SD MCF-10A” value is recorded as “non-toxic”.
On the same counts, the results for `N#Cc1c(-c2ccc(Cl)cc2)c2c(=O)[nH]nnc2n(C2CCCCC2)c1=O` [Compound 11, 5-(4-Chlorophenyl)-8-cyclohexyl-4,7-dioxo-3,4,7,8-tetrahydropyrido[2,3-d][1,2,3]triazine-6-carbonitrile] are 0.0214 ± 0.00024 µM, 92.1 ± 1.9%, no less than 50 µM and “non-toxic”.
On to `N[C@H]1CC[C@H](Nc2nc(Nc3cccc(C(F)(F)F)c3)c3c(=O)[nH]ccc3n2)CC1` [SKI-O-068], for which, at PIM-1 kinase [5], the IC50 is 0.123 ± 0.014 µM.
As to `CN[C@@H]1C[C@H]2O[C@@](C)([C@@H]1OC)n1c3ccccc3c3c4c(c5c6ccccc6n2c5c31)C(=O)NC4` [Staurosporine, reference compound], the IC50 in the assay on HepG2 cells (Homo sapiens, HepG2, read-out: IC50 ± SD HepG2) worked out at 5.07 ± 0.36 µM.
